Screening results as filed in PubChem.
HNF4A DNA FP: change in binding of human HNF4 alpha to DNA; activity change, % at 10 µM; P41235; 360,000 compounds, 0.3% hits; HNF4a-FITC DNA binding, fluorescence polarization, 1 h; in the data active = activity change above about 30%, passing the limit was not always enough
CSN deneddyl inh: blocks human CSN-mediated cullin deneddylation. AID 651999. inhibition, % at 12.5 µM. Q92905. Purified CSN, SCF-Nedd8-OG deneddylation, fluorescence polarization. 360,000 compounds, 0.38% hits;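 active = pattern-corrected inhibition above about 35%, with an unprinted fluorescence ratio check between 0.5 and 1.5, limit read from the data, passing the limit was not always enough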
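test system = HEK293T-derived human Csn5 enzyme | amount = 0.24 nM Csn5 enzyme, final concentration | medium = Tris/NaCl/DTT buffer, pH 7.5 | schedule = 90 min reaction at room temperature | signal = FP | evaluation = inhibition of Csn5 cleavage, % | compound dosing = single dose of 12.5 µM compound with 0.25% DMSO | probe or stimulus = 10 nM SCFSkp2-Nedd8OG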
IDE inh: inhibitors of human insulin-degrading enzyme in cells | HEK cells, FAbetaB cleavage, fluorescence polarization | 320,000 compounds, 0.41% hits | P14735 | inhibition, % at 5.59 µM | AID 434962;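 active = percent inhibition above the average of all tested compounds plus 3 SD, set per screening campaign, cut at about 16% in these data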;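 also: IDE supplied by intact live HEK cells; FP after avidin binding of uncleaved biotin substrate so inhibition keeps polarization high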
TPT1 inhibitor: inhibitors of Candida albicans tRNA 2'-phosphotransferase TPT1. recombinant caTPT1, FP RNA substrate dephosphorylation. inhibition, % at 5 µM. 300,000 compounds, 0.81% hits;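 active = inhibition above the mean of all tested compounds plus 3 SD, set per screening campaign, cut at about 24% in these data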
IDE cell activ: activators of human insulin-degrading enzyme in cells | 340,000 compounds, 0.073% hits | activation, % at 5.96 µM | P14735 | HEK cells, FAbeta-B cleavage, fluorescence polarization; 0% vehicle, 100% cell-free pure enzyme wells;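 active = activation above the mean of all tested compounds plus 3 SD, set per screening campaign, cut at about 17% in these data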
Rpn11 inh: inhibitors of human proteasome Rpn11 | O00487 | human 26S proteasome, Ub4-pepOG fluorescence polarization; 20S core pre-blocked with epoxomicin | calls only at 20 µM | 360,000 compounds, 0.59% hits;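 active = inhibition at 20 µM, scaled to each plate's controls, above about 33%, limit read from the data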
Target sequence (O00487 whole entry, looked up): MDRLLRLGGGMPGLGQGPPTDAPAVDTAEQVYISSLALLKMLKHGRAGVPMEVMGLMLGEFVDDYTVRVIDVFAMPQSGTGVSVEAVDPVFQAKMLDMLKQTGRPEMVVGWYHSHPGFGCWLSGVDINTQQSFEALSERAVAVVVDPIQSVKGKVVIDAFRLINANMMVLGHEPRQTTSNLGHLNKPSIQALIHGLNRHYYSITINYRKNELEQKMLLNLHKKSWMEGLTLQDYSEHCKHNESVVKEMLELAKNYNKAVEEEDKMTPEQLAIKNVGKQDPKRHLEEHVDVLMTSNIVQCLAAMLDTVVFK
Numbers stand for hits; n = inactive; x = not tested or not shown. Only some compounds are listed: those with a hit (about 1.7% of all), similar ones and a draw of the others.

SMILES	HNF4A DNA FP	CSN deneddyl inh	IDE inh	TPT1 inhibitor	IDE cell activ	Rpn11 inh
COc1ccc(N2CCN(Cc3nc4scc(-c5ccccc5)c4c(=O)[nH]3)CC2)cc1	n	n	n	n	n	n
CC(=O)Nc1ccc(N2S(=O)(=O)c3ccccc3S2(=O)=O)cc1	n	n	n	n	20	n
CNC(=O)c1ccc(-c2cc(C(F)(F)F)nn2C)s1	n	n	n	n	x	n
N#C/C(=C\c1ccccc1OCc1ccc(C(=O)O)cc1)C(=O)Nc1ccc(O)cc1	n	n	n	n	n	n
CC1=NN(c2ccccc2)C(=O)/C1=C\c1cn(CCC#N)nc1-c1ccc(Cl)cc1	35.1	n	n	n	n	n
COc1ccc2cc1Oc1ccc(cc1)C[C@H]1c3c(cc(OC)c4c3Oc3c(ccc5c3[C@H](C2)N(C)CC5)O4)CCN1C	76	n	n	x	n	n
Cc1cccc(N2CCN(C(=S)Nc3ccc4nc(N5CCN(C)CC5)cc(C)c4c3)CC2C)c1 (configuration not stated)	n	n	n	n	30	n
N#C/C(=C/C1=C(N2CCOCC2)C(=C/c2ccccc2)/CC1)C(=O)Nc1ccccc1F	n	58	x	x	n	x
COc1cc(S(=O)(=O)Nc2cccc(C)c2)ccc1NC(=O)c1cccnc1	n	n	n	n	n	n
COc1ccc(/C(O)=C/c2nc3ccc(C(=O)NCCc4cccc(C)c4)cc3[nH]c2=O)cc1OC	44.1	n	n	67.1	n	x
CCOC(=O)CC1C(=O)NCCN1c1nc2ccc(C)cn2c(=O)c1/C=C1\SC(=S)N(C(C)CC)C1=O (configuration not stated)	x	x	43	137	x	x
O=C(NCCN1CCC(n2c(=O)[nH]c3ccccc32)CC1)c1cccc2c1-c1ccccc1C2=O	n	48.9	x	x	x	x
CC(=NO)c1ccc2c(c1)Cc1cc([N+](=O)[O-])ccc1-2	n	n	x	x	n	n
CC(=O)c1cn(CC(=O)NCc2ccco2)c2ccccc12	n	n	n	n	n	n
CCOC(=O)c1ccc(-n2c(CCC(=O)O)ccc2-c2ccc(F)cc2)cc1	n	42	n	n	n	n
Cc1cc(N2CCC(C)CC2)c(F)cc1[N+](=O)[O-]	n	n	n	n	n	n
COc1ccc(OCCNc2cc(N3CCOCC3)ccc2[N+](=O)[O-])cc1	n	n	n	n	20	n
CC(=O)C1C(c2ccc([N+](=O)[O-])cc2)C2C(C)=NN=C2CC1(C)O (configuration not stated)	n	n	n	n	n	n
COc1ccc2c3c(cccc13)C(=O)CC2	n	n	x	x	43	n
O=C(COc1cccc2cccnc12)Nc1cccc(S(=O)(=O)N2CCCC2)c1	n	n	n	x	30	n
CCOC(=O)c1[nH]c2ccc(C)cc2c1NC(=O)CN1CCCCC1	n	n	n	n	n	n
Cc1cc(=O)c2ccccc2n1CC(=O)NCc1ccccc1	30	n	n	n	n	n
CN1C(=O)/C(=C/c2ccc(OCc3ccc(F)cc3)cc2)N(C)C1=S	n	n	n	n	n	n
O=S(=O)(O)c1cccc2c(N=Nc3ccc(O)c4ncccc34)cccc12	n	n	n	n	36	n
CCCC[n+]1ccn(-c2nc3ccccc3nc2[N-]S(=O)(=O)c2ccc(Br)cc2)c1	n	41	n	n	n	n
SMILES	HNF4A DNA FP	CSN deneddyl inh	IDE inh	TPT1 inhibitor	IDE cell activ	Rpn11 inh
CC(C)CCNC(=O)C1CC2Cn3c(nc4cc(Cl)c(Cl)cc43)C2N1C (configuration not stated)	n	n	n	n	n	n
O=C(CNC(=O)c1ccccc1)OCc1cccc([N+](=O)[O-])c1	n	n	n	n	n	n
CC(=O)Nc1ccc(C2=NOC(C)(C)C(=O)N2Cc2cccc(C#N)c2)cc1	n	n	x	x	x	n
CC1(C)CCc2cc(-c3ccnc(=S)[nH]3)ccc2O1	n	n	26	n	n	n
Cc1c(CC(=O)O)c(=O)oc2c(C)c(OCc3ccc(F)cc3Cl)ccc12	n	53	n	n	n	n
C/C(=N\NC(=O)CCc1c[nH]c2ccccc12)c1ccc([N+](=O)[O-])cc1	n	n	n	n	n	n
COc1cc(/C=C2/C(=N)N3C(c4ccccc4)=CSC3=NC2=O)ccc1OCC(=O)O	n	n	n	n	n	n
CCc1ccc(C2=NN(C(=O)CCC(=O)O)C(c3cccs3)C2)cc1 (configuration not stated)	n	n	n	n	n	n
CN(CC(=O)Nc1cccc(F)c1)C(=O)c1cc(-c2ccco2)nc2ccccc12	n	54.5	n	n	n	n
O=C(c1ccco1)N1CCN(C2CN(Cc3ccccc3)S(=O)(=O)C2)CC1 (configuration not stated)	n	n	x	x	x	n
